# Measurements: article PMC6355468 (Journal of Pharmaceutical Analysis, 2018)
# Where two headings read alike, the source gives them in different places.
# What was measured:
# [1] = format: physicochemical, rat
# [2] = test system: rat blood carboxylesterases; format: in vitro ADME; conditions: up to 30 min
# Procedure, shortened: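 Fresh rat blood (200 μL) mixed first with 400 μL methanol, then test compound added. Incubated at 23 °C for 0, 2, 5, 10, 15 and 30 min in triplicate, then centrifuged. Supernatants analysed by LC-MS/MS (Synergi Fusion-RP column, water/methanol ammonium formate–formic acid gradient) for the acid metabolite.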
# [3] = Rat pharmacokinetic study of DZ2002; format: in vivo, Sprague-Dawley rats
# Procedure, shortened: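 Sprague-Dawley rats (230–280 g), four groups of 3 male + 3 female. Single tail-vein bolus of 5 mg/kg (normal saline), or single gavage doses of 5, 10 or 25 mg/kg. Blood (~100 μL) drawn at 0, 5, 15, 30 min and 1, 2, 4, 6, 8, 11, 24 h into heparinized tubes holding 400 μL methanol with 500 nM internal standard, then centrifuged. Parent and acid metabolite measured by LC-MS/MS. Non-compartmental analysis; F from dose-normalized po/iv AUC0–∞, either parent alone or parent plus acid.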
# [4] = after three cycles of freeze and thaw of −70 °C↔23 °C, 80 nM
# [5] = after three cycles of freeze and thaw of −70 °C↔23 °C, 8000 nM
# [6] = in rat blood at 23 °C for 4 h, 80 nM
# [7] = in rat blood at 23 °C for 4 h, 8000 nM
# [8] = in rat blood at −70 °C for 60 days, 80 nM
# [9] = in rat blood at −70 °C for 60 days, 8000 nM
# [10] = in supernatant of methanol-treated rat blood at 10 °C for 24 h, 80 nM
# [11] = in supernatant of methanol-treated rat blood at 10 °C for 24 h, 8000 nM
# [12] = both, Sprague-Dawley, rat, blood, po
# [13] = female, Sprague-Dawley, rat, blood, iv, 5 mg/kg
# [14] = female, Sprague-Dawley, rat, blood, po, 5 mg/kg
# [15] = female, Sprague-Dawley, rat, blood, po, 10 mg/kg
# [16] = female, Sprague-Dawley, rat, blood, po, 25 mg/kg
# [17] = male, Sprague-Dawley, rat, blood, iv, 5 mg/kg
# [18] = male, Sprague-Dawley, rat, blood, po, 5 mg/kg
# [19] = male, Sprague-Dawley, rat, blood, po, 10 mg/kg
# [20] = male, Sprague-Dawley, rat, blood, po, 25 mg/kg
# [21] = rats, intravenous DZ2002 at 5 mg/kg
molecule,measurement,setting,value
"3-(6-amino-9H-purin-9-yl)-2,2-diethylpropanoic acid [Internal standard, reference compound]","Stability, response (%Control)","[1]; after three cycles of freeze and thaw of −70 °C↔23 °C, 500 nM",(98.4) %Control
same,"Stability, response (%Control)","[1]; in rat blood at 23 °C for 4 h, 500 nM",(108) %Control
same,"Stability, response (%Control)","[1]; in rat blood at −70 °C for 60 days, 500 nM",(104) %Control
same,"Stability, response (%Control)","[1]; in stock solutions at −70 °C for 6 months, internal standard (500 nM)",(97.9) %Control
same,"Stability, response (%Control)","[1]; in supernatant of methanol-treated rat blood at 10 °C for 24 h, 500 nM",(106) %Control
"COC(=O)[C@@H](O)CCn1cnc2c(N)ncnc21 [DZ2002, Methyl (S)-4-(6-amino-9H-purin-9-yl)-2-hydroxybutanoate]",Formation of DZA in methanol-treated rat blood spiked with DZ2002,"[2]; 400 μL methanol to 50–200 μL rat blood, 23 °C",undetected
same,Stability of DZ2002 in rat blood,"[2]; freshly collected rat blood, 1000 nM, 23 or 37 °C",quickly transformed into its acid metabolite DZA
same,"Stability, response (%Control)",[1]; [4],(108) %Control
same,"Stability, response (%Control)",[1]; [5],(102) %Control
same,"Stability, response (%Control)",[1]; [6],(93.6) %Control
same,"Stability, response (%Control)",[1]; [7],(102) %Control
same,"Stability, response (%Control)",[1]; [8],(94.6) %Control
same,"Stability, response (%Control)",[1]; [9],(92.4) %Control
same,"Stability, response (%Control)",[1]; [10],(108) %Control
same,"Stability, response (%Control)",[1]; [11],(108) %Control
same,bioavailability,[3]; [12],90 to 159%
same,half-life,[3]; [12],18 to 54 min
same,"F1 (oral bioavailability, from AUC of DZ2002)","[3]; female rat, oral DZ2002 at 5 mg/kg vs iv 5 mg/kg",145 ± 27%
same,"F1 (oral bioavailability, from AUC of DZ2002)","[3]; female rat, oral DZ2002 at 10 mg/kg vs iv 5 mg/kg",90 ± 27%
same,"F1 (oral bioavailability, from AUC of DZ2002)","[3]; female rat, oral DZ2002 at 25 mg/kg vs iv 5 mg/kg",118 ± 41%
same,AUC(0-inf),[3]; [13],0.68 ± 0.396 µM·h
same,AUC(0-t),[3]; [13],0.66 ± 0.376 µM·h
same,MRT,[3]; [13],9 ± 3.6 min
same,Vd,[3]; [13],4.59 ± 0.96 L/kg
same,clearance,[3]; [13],590 mL/min/kg
same,concentration at 5 min,[3]; [13],3.03 ± 1.45 µM
same,half-life,[3]; [13],9 ± 6.6 min
same,AUC(0-inf),[3]; [14],0.985 ± 0.184 µM·h
same,AUC(0-t),[3]; [14],0.963 ± 0.182 µM·h
same,Cmax,[3]; [14],2.72 ± 0.418 µM
same,MRT,[3]; [14],25.8 ± 6.6 min
same,Tmax,[3]; [14],4.8 min
same,half-life,[3]; [14],18.6 ± 7.2 min
same,AUC(0-inf),[3]; [15],1.23 ± 0.348 µM·h
same,AUC(0-t),[3]; [15],1.18 ± 0.366 µM·h
same,Cmax,[3]; [15],2.13 ± 0.742 µM
same,MRT,[3]; [15],44.4 ± 9.6 min
same,Tmax,[3]; [15],8.4 ± 6 min
same,half-life,[3]; [15],32.4 ± 10.8 min
same,AUC(0-inf),[3]; [16],4.02 ± 1.4 µM·h
same,AUC(0-t),[3]; [16],3.95 ± 1.43 µM·h
same,Cmax,[3]; [16],8.49 ± 2.49 µM
same,MRT,[3]; [16],40.2 ± 13.8 min
same,Tmax,[3]; [16],4.8 min
same,half-life,[3]; [16],42.6 ± 25.2 min
same,"F1 (oral bioavailability, from AUC of DZ2002)","[3]; male rat, oral DZ2002 at 5 mg/kg vs iv 5 mg/kg",157 ± 18%
same,"F1 (oral bioavailability, from AUC of DZ2002)","[3]; male rat, oral DZ2002 at 10 mg/kg vs iv 5 mg/kg",146 ± 20%
same,"F1 (oral bioavailability, from AUC of DZ2002)","[3]; male rat, oral DZ2002 at 25 mg/kg vs iv 5 mg/kg",159 ± 48%
same,AUC(0-inf),[3]; [17],0.504 ± 0.146 µM·h
same,AUC(0-t),[3]; [17],0.495 ± 0.142 µM·h
same,MRT,[3]; [17],6.6 ± 1.2 min
same,Vd,[3]; [17],4.5 ± 1.22 L/kg
same,clearance,[3]; [17],707 mL/min/kg
same,concentration at 5 min,[3]; [17],2.46 ± 0.597 µM
same,half-life,[3]; [17],4.8 ± 0.6 min
same,AUC(0-inf),[3]; [18],0.79 ± 0.092 µM·h
same,AUC(0-t),[3]; [18],0.729 ± 0.052 µM·h
same,Cmax,[3]; [18],1.38 ± 0.457 µM
same,MRT,[3]; [18],40.2 ± 19.2 min
same,Tmax,[3]; [18],11.4 ± 6 min
same,half-life,[3]; [18],27 ± 13.8 min
same,AUC(0-inf),[3]; [19],1.47 ± 0.199 µM·h
same,AUC(0-t),[3]; [19],1.41 ± 0.171 µM·h
same,Cmax,[3]; [19],2.36 ± 1.1 µM
same,MRT,[3]; [19],49.8 ± 14.4 min
same,Tmax,[3]; [19],8.4 ± 6 min
same,half-life,[3]; [19],40.8 ± 29.4 min
same,AUC(0-inf),[3]; [20],4 ± 1.21 µM·h
same,AUC(0-t),[3]; [20],3.85 ± 1.15 µM·h
same,Cmax,[3]; [20],4.02 ± 0.898 µM
same,MRT,[3]; [20],72 ± 22.2 min
same,Tmax,[3]; [20],8.4 ± 6 min
same,half-life,[3]; [20],55.8 ± 16.2 min
same,"Systemic clearance (CLtot,b) exceeding rat cardiac output (17.8 L/h/kg)",[3]; [21],around 2 times
same,"Systemic clearance (CLtot,b) exceeding rat hepatic blood flow rate (3.31 L/h/kg)",[3]; [21],around 13 times
"Nc1ncnc2c1ncn2CCC(O)C(=O)O (stereo not shown) [DZA, 4-(6-amino-9H-purin-9-yl)-2-hydroxybutyric acid]","Stability, response (%Control)",[1]; [4],(98.1) %Control
same,"Stability, response (%Control)",[1]; [5],(89.5) %Control
same,"Stability, response (%Control)",[1]; [6],(95.2) %Control
same,"Stability, response (%Control)",[1]; [7],(97.5) %Control
same,"Stability, response (%Control)",[1]; [8],(108) %Control
same,"Stability, response (%Control)",[1]; [9],(112) %Control
same,"Stability, response (%Control)",[1]; [10],(106) %Control
same,"Stability, response (%Control)",[1]; [11],(109) %Control
same,half-life,[3]; [12],78 to 306 min
same,AUC(0-inf),[3]; [13],4.8 ± 0.3 µM·h
same,AUC(0-t),[3]; [13],4.71 ± 0.34 µM·h
same,MRT,[3]; [13],30.6 ± 1.8 min
same,concentration at 5 min,[3]; [13],15.5 µM
same,half-life,[3]; [13],73.2 ± 26.4 min
same,AUC(0-inf),[3]; [14],4.36 ± 0.701 µM·h
same,AUC(0-t),[3]; [14],4.27 ± 0.669 µM·h
same,Cmax,[3]; [14],6.49 ± 1.04 µM
same,MRT,[3]; [14],60.6 ± 5.4 min
same,Tmax,[3]; [14],11.4 ± 6 min
same,half-life,[3]; [14],124 ± 68.4 min
same,AUC(0-inf),[3]; [15],7.81 ± 0.846 µM·h
same,AUC(0-t),[3]; [15],7.6 ± 1.03 µM·h
same,Cmax,[3]; [15],7.23 ± 1.98 µM
same,MRT,[3]; [15],97.8 ± 44.4 min
same,Tmax,[3]; [15],16.8 ± 12.6 min
same,half-life,[3]; [15],233 ± 225 min
same,AUC(0-inf),[3]; [16],18.4 µM·h
same,AUC(0-t),[3]; [16],17.6 µM·h
same,Cmax,[3]; [16],19.8 µM
same,MRT,[3]; [16],177 ± 166 min
same,Tmax,[3]; [16],11.4 ± 6 min
same,half-life,[3]; [16],305 ± 218 min
same,AUC(0-inf),[3]; [17],5.03 ± 0.212 µM·h
same,AUC(0-t),[3]; [17],4.94 ± 0.226 µM·h
same,MRT,[3]; [17],33.6 ± 16.8 min
same,concentration at 5 min,[3]; [17],15.3 µM
same,half-life,[3]; [17],96.6 ± 104 min
same,AUC(0-inf),[3]; [18],3.9 ± 0.501 µM·h
same,AUC(0-t),[3]; [18],3.77 ± 0.608 µM·h
same,Cmax,[3]; [18],5.23 ± 2.59 µM
same,MRT,[3]; [18],74.4 ± 40.8 min
same,Tmax,[3]; [18],19.8 ± 8.4 min
same,half-life,[3]; [18],79.8 ± 38.4 min
same,AUC(0-inf),[3]; [19],6.81 ± 0.223 µM·h
same,AUC(0-t),[3]; [19],6.71 ± 0.267 µM·h
same,Cmax,[3]; [19],7.03 ± 1.05 µM
same,MRT,[3]; [19],78.6 ± 11.4 min
same,Tmax,[3]; [19],19.8 ± 8.4 min
same,half-life,[3]; [19],87.6 ± 13.8 min
same,AUC(0-inf),[3]; [20],18.4 µM·h
same,AUC(0-t),[3]; [20],18.1 µM·h
same,Cmax,[3]; [20],16 µM
same,MRT,[3]; [20],96 ± 18.6 min
same,Tmax,[3]; [20],25.2 ± 8.4 min
same,half-life,[3]; [20],167 ± 82.8 min
